Laboratory results reported in ChEMBL document CHEMBL4334433, “BIM-46174 fragments as potential ligands of G proteins” (Medchemcomm, 2019).
The source made the active and inactive calls. The calls are words filed in the database; no cut-off is given here.

Key:
Assay type in all cases: cell-based
[1] = target: T1, Guanine nucleotide-binding protein G(q) subunit alpha (Homo sapiens) (UniProt P50148); assay: Inhibition of Galpha-q in human HEK293 cells assessed as reduction in CCh-induced IP1 accumulation at 100 uM preincubated for 2 hrs followed by CCh stimulation and measured after 35 mins by time resolved fluorescence assay
T1 sequence (whole entry): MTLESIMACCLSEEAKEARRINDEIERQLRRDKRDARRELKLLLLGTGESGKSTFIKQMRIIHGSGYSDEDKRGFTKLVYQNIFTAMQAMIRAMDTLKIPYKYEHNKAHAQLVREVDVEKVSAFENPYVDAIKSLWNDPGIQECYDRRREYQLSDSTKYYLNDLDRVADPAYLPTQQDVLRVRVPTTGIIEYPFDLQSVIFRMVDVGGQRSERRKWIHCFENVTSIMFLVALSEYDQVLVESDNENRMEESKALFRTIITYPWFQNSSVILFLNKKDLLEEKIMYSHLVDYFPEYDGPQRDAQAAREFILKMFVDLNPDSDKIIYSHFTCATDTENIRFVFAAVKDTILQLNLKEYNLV
Outline: (§1)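 HEK293 wt cells were grown in DMEM with 10% FBS and penicillin/streptomycin at 37 °C and 5% CO2. Cells were plated at 60,000 per well and pre-incubated 15 min at 37 °C. Compound was added in stimulation buffer for 2 h at 37 °C, followed by buffer containing 100 µM carbachol (concentration in the added buffer) for 35 min. IP1 was read by HTRF (620/665 nm ratio).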

HEK293 = assay: Cytotoxicity against human HEK293 cells assessed as reduction in cell viability at 100 uM incubated for 22 hrs by CellTiter-BlueTM cell viability assay; details: hek293, 22 h
Outline: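 HEK293 cells were seeded at 25,000 per well on poly-D-lysine and grown overnight, then exposed to compound for 22 h. CellTiter-Blue reagent was added for a further 2 h, and resorufin fluorescence was read at excitation 560 nm and emission 590 nm.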

[2] = target: T1, Guanine nucleotide-binding protein G(q) subunit alpha (Homo sapiens); assay: Inhibition of Galpha-q in human HEK293 cells assessed as reduction in CCh-induced IP1 accumulation preincubated for 2 hrs followed by CCh stimulation and measured after 35 mins by time resolved fluorescence assay; outline: as §1
[3] = target: T1, Guanine nucleotide-binding protein G(q) subunit alpha (Homo sapiens); assay: Inhibition of Galpha-q in human HEK293 cells harbouring PL3alpha mutant assessed as reduction in CCh-induced IP1 accumulation preincubated for 2 hrs followed by CCh stimulation and measured after 35 mins by time resolved fluorescence assay

inhibition [1] | inhibition [2] | inhibition [3] | SMILES | Activity (HEK293)
inactive | – | – | O=C1CCn2cc(-c3ccccc3)nc2[C@H](CC2CCCCC2)N1 | Non-Toxic
inactive | Dose-dependent effect | Active | O=C1Cn2cc(-c3ccccc3)nc2CN1 | Non-Toxic
Active | – | – | N[C@@H](CS)C(=O)N1CCn2cc(-c3ccccc3)nc2[C@@H]1CC1CCCCC1 | Toxic
inactive | – | – | O=C1Cn2cc(-c3ccccc3)nc2CCN1 | Non-Toxic
inactive | – | – | N[C@@H](CS)C(=O)N1CCNC(=O)[C@@H]1CC1CCCCC1 | Non-Toxic
inactive | – | – | O=C1Cn2cc(-c3ccccc3)nc2[C@H](CC2CCCCC2)N1 | Non-Toxic
inactive | – | – | N[C@@H](CS)C(=O)N1CCNC(=O)C1 | Non-Toxic
inactive | – | – | O=C1Cn2cc(-c3ccccc3)nc2[C@H](CC2CCCCC2)CN1 | Non-Toxic
inactive | Dose-dependent effect | Active | O=C1CCn2cc(-c3ccccc3)nc2CN1 | Non-Toxic
